# According to paper PMC7540589 (Chemmedchem, 2020):
# Assay: Thermal and radiochemical stability during 68Ga-radiolabeling
# Type: physicochemical
# Conditions: elevated temperature of 99 °C
# In short: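 Precursor (20 nmol in water) was added to 376.6–461.0 MBq ⁶⁸Ga³⁺ from ⁶⁸Ge/⁶⁸Ga generator fractioned elution with 0.1 M HCl. The mixture was titrated to pH 3.5–4.0 with 1.25 M sodium acetate and heated at 99 °C for 10 min. Reaction mixtures were analysed by analytical radio-HPLC.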
substance,measurement,value
"Ac[D‐Cys^29,Lys(DOTA)^31,Cys^34]NPY29‐36 [Compound 4]",thermal stability of precursor,stable
